The target in assay [1] is T1, 5-hydroxytryptamine receptor 3A (Rattus norvegicus, UniProt P35563).
T1 sequence (P35563 whole entry): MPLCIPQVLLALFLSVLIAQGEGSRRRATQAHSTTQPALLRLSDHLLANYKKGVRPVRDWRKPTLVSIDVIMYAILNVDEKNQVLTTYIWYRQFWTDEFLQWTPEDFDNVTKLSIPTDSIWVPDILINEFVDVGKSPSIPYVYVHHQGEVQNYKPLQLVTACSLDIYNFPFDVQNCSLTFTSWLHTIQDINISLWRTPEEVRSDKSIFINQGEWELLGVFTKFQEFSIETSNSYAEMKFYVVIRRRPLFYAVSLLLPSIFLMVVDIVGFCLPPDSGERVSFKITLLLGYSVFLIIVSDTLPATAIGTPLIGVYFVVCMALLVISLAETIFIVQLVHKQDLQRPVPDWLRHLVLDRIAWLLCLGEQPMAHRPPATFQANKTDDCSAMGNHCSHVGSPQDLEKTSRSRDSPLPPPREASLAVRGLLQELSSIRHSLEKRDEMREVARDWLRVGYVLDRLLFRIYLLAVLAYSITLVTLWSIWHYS
Briefly: Displacement of [3H]LY278584 from 5HT3 receptor in rat cortical homogenate. (In a radioligand displacement assay an active substance lowers the binding of a labelled ligand.)

The target in assay [2] is 5-hydroxytryptamine receptor 2A (Rattus norvegicus, UniProt P14842). As to the kind of experiment: Displacement of [3H]ketanserin from 5HT2A receptor in rat cortex.
Assay [3] concerns the target T2, 5-hydroxytryptamine receptor 1A (Rattus norvegicus, UniProt P19327).
T2 sequence (P19327 whole entry): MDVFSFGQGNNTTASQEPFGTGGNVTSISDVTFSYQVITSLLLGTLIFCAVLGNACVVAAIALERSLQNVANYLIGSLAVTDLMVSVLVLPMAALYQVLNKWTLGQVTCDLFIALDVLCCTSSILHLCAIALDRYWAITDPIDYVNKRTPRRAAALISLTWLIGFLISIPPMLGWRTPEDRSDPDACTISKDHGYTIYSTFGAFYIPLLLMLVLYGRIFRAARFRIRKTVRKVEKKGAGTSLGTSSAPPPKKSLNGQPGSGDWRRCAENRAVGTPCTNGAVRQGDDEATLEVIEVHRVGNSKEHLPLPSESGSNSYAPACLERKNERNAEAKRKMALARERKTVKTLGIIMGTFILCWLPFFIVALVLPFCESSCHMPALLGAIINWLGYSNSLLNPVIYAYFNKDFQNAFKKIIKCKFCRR
Briefly: Displacement of [3H]8-OHDPAT from 5HT1A receptor in rat hippocampus. The class given is tissue-based.

A further assay has as its system Rattus norvegicus. As to the kind of experiment: Antagonist activity at 5HT3 receptor in iv dosed urethane-anesthetized Sprague-Dawley rat assessed as inhibition of 1-phenylbiguanide-induced bradycardia administered 5 mins before 1-phenylbiguanide challenge measured after 5 to 30 mins post-treatment by von Bezold-Jarisch reflex test. The format is functional. The following applies: for ED50: read-out: ID50 (the source's name).

For assay [4], the target named is T3, 5-hydroxytryptamine receptor 3A (Cavia porcellus) (UniProt O70212).
T3 sequence (whole entry): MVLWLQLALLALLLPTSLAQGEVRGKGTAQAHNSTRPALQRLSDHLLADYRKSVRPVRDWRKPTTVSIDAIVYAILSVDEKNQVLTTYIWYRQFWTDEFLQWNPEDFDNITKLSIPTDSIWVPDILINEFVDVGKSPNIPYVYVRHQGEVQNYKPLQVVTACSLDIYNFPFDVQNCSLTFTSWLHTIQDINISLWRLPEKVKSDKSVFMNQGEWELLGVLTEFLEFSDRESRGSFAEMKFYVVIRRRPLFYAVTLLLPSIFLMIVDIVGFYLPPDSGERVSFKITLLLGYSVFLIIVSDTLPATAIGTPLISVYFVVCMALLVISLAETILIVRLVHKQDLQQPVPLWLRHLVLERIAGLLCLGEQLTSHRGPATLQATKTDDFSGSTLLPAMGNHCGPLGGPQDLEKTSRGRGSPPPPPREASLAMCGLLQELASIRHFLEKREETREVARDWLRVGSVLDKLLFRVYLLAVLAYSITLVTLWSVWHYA
Briefly: Agonist activity at 5HT3 receptor in guinea pig thoracic aorta assessed as positive contractility potency at 100 uM. The class given is functional, tissue-based. The procedure, abridged:
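Guinea pig aortic helicoidal strips in PSS at 35 °C, aerated, under 1 g resting force, washed every 20 min for 1 h. Compounds added cumulatively 0.1-100 µM (DMSO vehicle); isometric contraction recorded.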

For assay [5], the target named is 5-hydroxytryptamine receptor 4 (Cavia porcellus, UniProt O70528). As to the kind of experiment: Displacement of [3H]GR-113808 from 5HT4 receptor in guinea pig striatum.
Assay [6] concerns the target T3, 5-hydroxytryptamine receptor 3A (Cavia porcellus). Briefly: Agonist activity at 5HT3 receptor in spontaneously beating guinea pig right atrium assessed as positive chronotropic potency. The format is functional, tissue-based. The following applies: Cardiac atrium. The essentials: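 Isolated guinea pig atria in PSS (Tyrode) with ketanserin 1 µM, 95% O2-5% CO2, pH 7.4, 35 °C. Right atrium beating spontaneously (rate); left atrium paced 1 Hz, 0.6-0.8 ms pulses near 50% threshold (force). Isometric recording after 45-60 min stabilization.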

The target is the same in assay [7]. As to the kind of experiment: Intrinsic activity at 5HT3 receptor in spontaneously beating guinea pig right atrium assessed as positive chronotropic potency relative to serotonin. The following applies: Cardiac atrium. The procedure, abridged:
(§1)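 Guinea pig left and right atria were hung in a 15 mL bath of PSS (pH 7.4, 95% O2-5% CO2, 35 °C) with ketanserin 1 µM. The right atrium beat spontaneously; the left was paced at 1 Hz. Cumulative doses (0.1-100 µM; DMSO ≤0.3%) were added after 45-60 min stabilization. Rate or isometric force was recorded. EC50 came from Probit analysis, n≥4. Intrinsic activity was taken relative to 5-HT.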

Assay [8] shares this target. As to the kind of experiment: Agonist activity at 5HT3 receptor in voltage-stimulated guinea pig left atrium assessed as positive inotropic potency at 100 uM. The class given is functional, tissue-based. The following applies: Cardiac atrium. The procedure, abridged:
as §1

Assay [9] concerns the target Muscarinic acetylcholine receptor. As to the kind of experiment: Displacement of [3H]QNB from muscarinic receptor in rat cortex.
A further assay addresses D(2) dopamine receptor (Rattus norvegicus, UniProt P61169). Briefly: Displacement of [3H]spiperone from dopamine D2 receptor in rat striatum.
The target of a further assay is D(1A) dopamine receptor (Rattus norvegicus, UniProt P18901). As to the kind of experiment: Displacement of [3H]SCH-23390 from dopamine D1 receptor in rat striatum.
Assay [10] has as its target T1, 5-hydroxytryptamine receptor 3A. Briefly: Displacement of [3H]zacopride from 5HT3 receptor in rat cortex.
Assay [11] has as its target T3, 5-hydroxytryptamine receptor 3A (Cavia porcellus). As to the kind of experiment: Agonist activity at 5HT3 receptor in spontaneously beating guinea pig right atrium assessed as positive chronotropic potency at 100 uM. The class given is functional, tissue-based. Particulars: Cardiac atrium. The procedure, abridged: as §1
Assay [12] deals with T4, 5-hydroxytryptamine receptor 3A (Cavia porcellus, UniProt O70212).
T4 sequence (O70212 whole entry): T3 sequence (whole entry)
Briefly: Antagonist activity at 5HT3 receptor in spontaneously beating guinea pig right atrium assessed as inhibition of serotonin-induced maximum response by noncompetitive binding assay. The class given is tissue-based, Cardiac atrium. The essentials: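 Spontaneously beating guinea pig right atrium; 5-HT concentration-response curves (0.001-1.0 µM) before and after 30 min antagonist exposure at three concentrations. IC50 is inhibition of 50% of maximal 5-HT response, Probit analysis, n = 4-6.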

The results in this text go back to ChEMBL document CHEMBL1136924 (J Med Chem, 2009).

Calls of active or inactive are those of the source. Where only a bound is given, the exact number is not on record here.

Chain of 5-hydroxytryptamine receptor 4 (O70528 whole entry): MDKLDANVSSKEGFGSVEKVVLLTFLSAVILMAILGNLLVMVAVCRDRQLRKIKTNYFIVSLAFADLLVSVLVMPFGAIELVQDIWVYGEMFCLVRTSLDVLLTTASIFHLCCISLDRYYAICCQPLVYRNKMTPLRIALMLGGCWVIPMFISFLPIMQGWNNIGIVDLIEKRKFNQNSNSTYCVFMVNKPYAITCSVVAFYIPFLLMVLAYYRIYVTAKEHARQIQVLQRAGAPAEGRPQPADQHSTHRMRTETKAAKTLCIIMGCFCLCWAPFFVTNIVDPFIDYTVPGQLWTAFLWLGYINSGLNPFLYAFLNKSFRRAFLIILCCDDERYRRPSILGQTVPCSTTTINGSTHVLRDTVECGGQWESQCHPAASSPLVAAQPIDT
Chain of 5-hydroxytryptamine receptor 2A (P14842 whole entry): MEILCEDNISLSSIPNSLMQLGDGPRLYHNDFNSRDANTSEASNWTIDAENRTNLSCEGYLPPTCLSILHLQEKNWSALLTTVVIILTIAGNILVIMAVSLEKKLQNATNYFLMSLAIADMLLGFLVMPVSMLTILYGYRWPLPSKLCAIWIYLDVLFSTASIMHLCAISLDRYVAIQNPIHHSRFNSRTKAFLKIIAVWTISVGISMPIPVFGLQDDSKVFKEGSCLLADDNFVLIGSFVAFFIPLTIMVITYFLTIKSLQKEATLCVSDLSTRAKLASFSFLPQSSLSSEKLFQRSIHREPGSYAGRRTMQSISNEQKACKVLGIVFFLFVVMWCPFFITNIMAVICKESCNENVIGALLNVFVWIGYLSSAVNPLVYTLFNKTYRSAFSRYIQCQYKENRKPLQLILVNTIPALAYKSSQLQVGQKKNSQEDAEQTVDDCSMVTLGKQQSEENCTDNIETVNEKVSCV
Chain of D(1A) dopamine receptor (P18901 whole entry): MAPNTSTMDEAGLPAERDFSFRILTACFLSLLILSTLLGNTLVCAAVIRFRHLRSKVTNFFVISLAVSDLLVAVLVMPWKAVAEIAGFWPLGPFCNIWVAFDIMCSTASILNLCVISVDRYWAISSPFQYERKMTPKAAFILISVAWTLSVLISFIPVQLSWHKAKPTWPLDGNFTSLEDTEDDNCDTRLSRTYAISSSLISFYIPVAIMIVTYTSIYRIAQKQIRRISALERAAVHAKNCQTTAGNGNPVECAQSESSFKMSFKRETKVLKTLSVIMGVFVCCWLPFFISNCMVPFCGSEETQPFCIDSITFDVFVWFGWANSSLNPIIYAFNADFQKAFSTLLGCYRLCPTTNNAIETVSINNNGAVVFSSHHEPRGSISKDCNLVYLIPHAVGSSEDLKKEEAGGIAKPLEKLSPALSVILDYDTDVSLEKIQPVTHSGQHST
Chain of D(2) dopamine receptor (P61169 whole entry): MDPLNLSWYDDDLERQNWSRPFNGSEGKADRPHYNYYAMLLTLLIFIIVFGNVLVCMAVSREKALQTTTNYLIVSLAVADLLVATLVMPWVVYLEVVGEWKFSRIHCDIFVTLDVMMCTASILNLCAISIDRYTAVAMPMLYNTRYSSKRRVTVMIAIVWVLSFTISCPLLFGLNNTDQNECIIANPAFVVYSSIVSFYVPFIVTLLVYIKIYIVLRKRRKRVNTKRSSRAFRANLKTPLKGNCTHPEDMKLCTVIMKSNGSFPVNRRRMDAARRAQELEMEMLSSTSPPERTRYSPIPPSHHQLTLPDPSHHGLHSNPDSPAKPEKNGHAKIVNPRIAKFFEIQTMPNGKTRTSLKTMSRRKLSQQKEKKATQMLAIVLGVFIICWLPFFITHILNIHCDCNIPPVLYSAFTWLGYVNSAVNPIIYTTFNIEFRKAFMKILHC

In turn, `O=c1[nH]nc(CN2CCN(c3nc4cc(F)ccc4n4cccc34)CC2)o1` registered a Ki in assay [1] of 127 nM.
On the same count and under the same terms, the same measure for `Cc1cccc2nc(N3CCN(CC(=O)NO)CC3)c3cccn3c12`: 3 nM.
As to `CN1CCN(c2nc3cc(F)ccc3n3cccc23)CC1`, the Ki in assay [2] was 124 nM; in [3] it was 138 nM; in [1], 0.8 nM; in [5], over 10000 nM. The ID50 entry in the assay with Rattus norvegicus is “Dose-dependent effect”. Further, the ED50 in the assay on Rattus norvegicus came out at 0.6 mg/kg. Moreover, the pD2 result in assay [4] and in assay [8] was “inactive” throughout. For the same compound, the pD2 in [6] was determined as 6.79. The Intrinsic activity in assay [7] was 0.6.
In the case of `c1ccc2nc(N3CCNCC3)ccc2c1` [QUIPAZINE], the Ki in assay [1] was 0.96 nM; in assay [5] it was over 10000 nM.
In the case of `O=C(O)CN1CCN(c2ccc3ccccc3n2)CC1`, the Ki in [9] is over 10000 nM; in [2] it was over 10000 nM; on D(2) dopamine receptor, 919 nM; in assay [3], over 10000 nM; on D(1A) dopamine receptor, over 10000 nM; in assay [1], 11.2 nM. The compound further yielded a Ki in assay [5] of 5750 nM.
The compound `Cc1cccc2nc(N3CCN(C(C(=O)O)c4ccccc4)CC3)c3cccn3c12` (centres undefined) had a Ki in assay [1] of 44 nM.
Compound `Fc1ccc2c(c1)nc(N1CCN(Cc3nnn[nH]3)CC1)c1cccn12` showed a Ki in assay [1] of 65 nM.
For the compound `Cc1cccc2nc(N3CCN(C)CC3)c3cccn3c12`, the values for the Ki in assay [3] and in [10] were over 10000 nM and 0.8 nM, respectively.
In assay [10], `CN1CCN(c2nc3cc(O)ccc3n3cccc23)CC1` showed a Ki of 0.7 nM.
The compound `Fc1ccc2c(c1)nc(N1CCN(Cc3nnc[nH]3)CC1)c1cccn12` came in with a Ki in assay [1] of 3.4 nM. The pD2 result in assay [4], in assay [11] and in assay [8] was “inactive” in each case. Further, the IC50 in assay [12] was 8510 nM.
Regarding `O=c1[nH]nc(CN2CCN(c3nc4cc(F)ccc4n4cccc34)CC2)[nH]1`, in [1], the affinity corresponds to a Ki of 17 nM.
As for `O=C(CN1CCN(c2nc3cc(F)ccc3n3cccc23)CC1)NO`, the ED50 with Rattus norvegicus came out at 0.05 mg/kg. In assay [1], this compound came in with a Ki of 2.2 nM.
On to `Fc1ccc2c(c1)nc(N1CCN(Cc3ccccc3)CC1)c1cccn12`, for which the Ki in assay [10] was 13 nM.
In assay [1], `NC(CO)C(=O)N1CCN(c2nc3cc(F)ccc3n3cccc23)CC1` (single isomer, unassigned) returned a Ki of 237 nM.
On the same count and under the same terms, the same measure for `Cc1cccc2nc(N3CCN(C(CO)c4ccccc4)CC3)c3cccn3c12` (centres undefined): 79 nM; for `CS(=O)(=O)NC(=O)CN1CCN(c2nc3cc(F)ccc3n3cccc23)CC1`: 246 nM.
Same read-out and setting: the same measure for `O=C(O)CN1CCN(c2nc3cc(O)ccc3n3cccc23)CC1`: 2.1 nM.

By Ki is commonly meant the equilibrium dissociation constant of an inhibitor or competing ligand from its target. The low end stands for tighter binding, the high end for weaker binding. Broadly, the IC50 is the concentration that gives 50% inhibition.
